Measured values of several laboratories.
RAF1: RAF proto-oncogene serine/threonine-protein kinase (RAF1, Homo sapiens, UniProt P04049)
RAF1 Y340D/Y341D: RAF proto-oncogene serine/threonine-protein kinase (RAF1, Homo sapiens, UniProt P04049, Y340D/Y341D)

| SMILES | target | observed | action | method | tested at | measurement | result |
| --- | --- | --- | --- | --- | --- | --- | --- |
| CNc1cccc2cc(C(=O)Nc3ccc(C(=O)O)cc3)c(=O)[nH]c12 | RAF1 | enzyme activity | inhibitor | – | 10 µM | inhibition | 6.9% |
| COc1cc(-c2cc(-c3ccc(N4CCNCC4)cc3)cnc2N)cc(OC)c1OC | RAF1 | enzyme activity | inhibitor | – | 0.1 µM | inhibition | 2% |
| CC(C)c1ccc(NC(=O)c2cccs2)c(-c2nc3ccccc3[nH]c2=O)c1 | RAF1 | enzyme activity | inhibitor | – | 1 µM | activity vs control | 96% |
| C[S+]([O-])c1ccc(-c2nc(-c3ccncc3)c(-c3ccc(F)cc3)[nH]2)cc1 (stereo not shown) | RAF1 | cell-free assay | – | – | 0.5 µM | remaining signal | 41.1% |
| CN1CC(Oc2cnc(C#N)cc2-c2ccn3nc(NC(=O)C4CC4)cc3c2)C1 | RAF1 | enzyme activity | inhibitor | – | 1 µM | inhibition | 2% |
| CCN(CC)CCNC(=O)c1c(C)[nH]c(/C=C2\C(=O)Nc3ccc(F)cc32)c1C | RAF1 | enzyme activity | inhibitor | – | 1 µM | remaining activity | 95% |
| Nc1ncnc2occ(-c3ccc(NC(=O)Nc4cc(C(F)(F)F)ccc4F)cc3)c12 | RAF1 | cell-free assay | inhibitor | – | 20 µM | remaining signal | 0% |
| Cc1ccc(Nc2nccc(N(C)c3ccc4c(C)n(C)nc4c3)n2)cc1S(N)(=O)=O | RAF1 | enzyme activity | inhibitor | – | 10 µM | inhibition | 96% |
| C=CC(=O)Nc1cc(Nc2nccc(Nc3cc(Cl)c(F)cc3C(C)(C)O)n2)c(OC)cc1N1CC[C@@H](N(C)C)C1 | RAF1 | enzyme activity | inhibitor | – | 1 µM | inhibition | 10% |
| CCN(CC)c1ccc(C2=NNC(=O)CC2C)cc1[N+](=O)[O-] (stereo not shown) | RAF1 | enzyme activity | inhibitor | – | 10 µM | remaining activity | 90% |
| CSc1nc(C)c(-c2ccnc(Nc3ccc(N4CCOCC4)cc3)c2)[nH]1 | RAF1 | enzyme activity | inhibitor | – | 10 µM | inhibition | 64.1% |
| CCOC(=O)c1cc2cc(-c3cc(C(=O)NCc4ccc(C(=O)O)cc4)nn3C)ccc2[nH]1 | RAF1 | cell-free assay | – | competition with immobilised ligand | 0.1 µM | remaining binding | 100% |
| CC(C)(C)c1nc2c(s1)c1nc(N)ncc1c1ccc(NS(=O)(=O)c3c(F)cccc3F)c(F)c12 | RAF1 Y340D/Y341D | enzyme activity | inhibitor | radiometric | 1 µM | remaining activity | 9% |
| Cc1ccc(NC(=O)c2ccc(C)c(C(F)(F)F)c2)cc1C#Cc1nn(C2CCC(O)CC2)c2ncnc(N)c12 (stereo not shown) | RAF1 | cell-free assay | – | – | 10 µM | remaining signal | 24% |
| O=C(O)c1cc(-c2ccc(C3CCNCC3)cc2)c2ccc(-c3ccc(C(F)(F)F)cc3)cc2c1 | RAF1 | cell-free assay | – | competition with immobilised ligand | 1 µM | remaining binding | 70% |
| CN(C)C1CCN(CC#Cc2nn(C3CCCC3)c3nc(NCc4ccccc4)ncc23)C1 (stereo not shown) | RAF1 Y340D/Y341D | enzyme activity | inhibitor | FRET | 10 µM | inhibition | 3% |

| SMILES | target | observed | action | method | tested at | measurement | result |
| --- | --- | --- | --- | --- | --- | --- | --- |
| CN(C)C(=O)Cn1cc(-c2nc(C3(c4ccc(-c5cnc(N)nc5)cc4)CC3)no2)cn1 | RAF1 | cell-free assay | – | competition with immobilised ligand | 1 µM | remaining binding | 100% |
| Cc1[nH]c(/C=C2\C(=O)Nc3ccc(F)cc32)c(C)c1C(=O)N[C@H]1CCN(C(=O)N(C)C)C1 | RAF1 | enzyme activity | inhibitor | – | 1 µM | remaining activity | 100% |
| N#Cc1ccc(Nc2ccc3[nH]c(=O)[nH]c3c2)c(Cl)c1 | RAF1 | cell-free assay | – | competition with immobilised ligand | 1 µM | remaining binding | 68% |
| COc1cc2c(N3CCN(C(=O)Nc4ccc(OC(C)C)cc4)CC3)ncnc2cc1OCCCN1CCCCC1 | RAF1 | cell-free assay | – | – | 0.5 µM | remaining signal | 96.7% |
| CCCOc1ccc(OC)c(F)c1C(=O)c1ccc(C(=O)N[C@@H]2CNC[C@H]2NC(=O)c2ccc3[nH]ncc3c2)cc1 | RAF1 | enzyme activity | inhibitor | – | 10 µM | remaining activity | 109% |
| CS(=O)(=O)c1cc(C2(NC(=O)c3cncc4c3cnn4-c3ccc(F)cc3)CC2)ccn1 | RAF1 | cell-free assay | – | competition with immobilised ligand | 1 µM | remaining binding | 100% |
| Cc1sc(C(=O)NC2COC2)cc1-n1cc(NC(=O)Nc2c(F)cccc2Cl)cn1 | RAF1 | enzyme activity | inhibitor | – | 10 µM | remaining activity | 92.6% |
| O=C(CSc1nc2nccnc2c(=O)n1CCc1ccccc1)Nc1nccs1 | RAF1 Y340D/Y341D | enzyme activity | inhibitor | – | 10 µM | inhibition | 3% |
| COc1cc2ncnc(Nc3ccc(Oc4ccccc4)cc3C)c2cc1OC | RAF1 Y340D/Y341D | enzyme activity | inhibitor | – | 1 µM | inhibition | 27% |
| C[C@H](NC(=O)c1cnc2n1[C@](C)(Cc1ccc(C#N)cc1)C(=O)N2c1cc(Cl)c(F)c(Cl)c1)C(=O)NC1(c2ccccn2)CC1 | RAF1 | cell-free assay | – | competition with immobilised ligand | 1 µM | remaining binding | 100% |
| CNC(=O)c1cc2c(Oc3ccc(NC(=O)C4(C(=O)Nc5ccc(F)cc5)CC4)cc3)ccnc2cc1OC | RAF1 | enzyme activity | inhibitor | radiometric | 1 µM | inhibition | 83% |
| C[C@@H]1CN(c2cc(-c3nn(C)c4ccc(OC5(C)CC5)cc34)ncn2)C[C@H](C)O1 | RAF1 | cell-free assay | – | competition with immobilised ligand | 1 µM | remaining binding | 100% |
| CNCc1ccc(-c2cc(-c3nc(-c4ccc(S(=O)(=O)C(C)C)cc4)cnc3N)on2)cc1 | RAF1 | enzyme activity | inhibitor | – | 0.4 µM | inhibition | 0% |
| Nc1cnc(N2CCc3cc(S(=O)(=O)Nc4c(F)cc(Cl)cc4F)cc(N4CCCC4=O)c32)nc1 | RAF1 | cell-free assay | – | competition with immobilised ligand | 1 µM | remaining binding | 79% |
| O=C1Nc2ccc(Cl)cc2C1=Cc1cc(Cl)c(O)c(Cl)c1 | RAF1 | cell-free assay | – | – | 0.5 µM | remaining signal | 6.93% |
